The list is not random: actives were taken first. Their share in the collection is about 9.5%.
M1 agonist: agonists of M1 muscarinic receptor; CHO-M1 cells, Fluo-4 calcium fluorescence, agonist mode; active compounds read high; B-score at 10 µM; hit rate 3% among 64,000;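 active means fluorescence rise, raw or as B-score row- and column-corrected plate score, outside the 99.7% band of its plate's samples, either direction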
M1 antag: blocks the rat M1 muscarinic receptor response to acetylcholine | hit rate 3.4% among 64,000 | P08482 | CHO-M1 cells, Fluo-4 calcium, ACh EC80 antagonist mode; active compounds read low | AID 628 | B-score at 10 µM;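 active means calcium fluorescence response, raw or row-and-column corrected B-score, differing from the plate sample mean either way at a set confidence level, mostly lower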
Target sequence (P08482 whole entry, looked up): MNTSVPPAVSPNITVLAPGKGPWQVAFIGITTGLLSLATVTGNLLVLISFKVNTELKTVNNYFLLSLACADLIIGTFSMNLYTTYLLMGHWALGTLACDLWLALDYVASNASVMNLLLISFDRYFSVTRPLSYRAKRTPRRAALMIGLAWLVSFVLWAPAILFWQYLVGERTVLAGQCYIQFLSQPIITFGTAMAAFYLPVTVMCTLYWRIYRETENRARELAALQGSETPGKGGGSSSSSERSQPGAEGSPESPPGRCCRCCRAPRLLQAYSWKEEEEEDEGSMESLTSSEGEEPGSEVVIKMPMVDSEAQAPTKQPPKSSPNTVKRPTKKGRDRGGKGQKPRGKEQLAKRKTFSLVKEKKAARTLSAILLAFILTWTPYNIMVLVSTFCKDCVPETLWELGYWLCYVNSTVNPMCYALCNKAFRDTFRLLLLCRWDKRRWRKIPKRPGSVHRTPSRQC
D1 mod: allosterically modulates the human D1 dopamine receptor; AID 641; B-score at 10 µM; hit rate 5.9% among 58,000; HEK293 D1, CRE-luciferase, dopamine EC30 potentiation; actives deviate in either direction;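 active means luminescence count or its row- and column-corrected plate score outside the 99.7% band of the plate's sample wells, on either side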
mHtt clearance: mutant huntingtin protein clearance; HeLa Exon1htt(103Q)mCFP, aggregate imaging; zero = plate's median compound well; hit rate 0.42% among 47,000; AID 853; inhibition, % at 1.5 µM;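 active means inhibition of aggregate fluorescence above about 70%, also judged a hit by eye on the cell image, limit read from the data, passing the limit was not always enough; inconclusive means no rule stated for this call; inactive means not judged a hit on image review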;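 further: cells exposed to compound for three days before fixation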
HEK293 NFkB inh: lowers PMA/ionomycin-induced NF-kB signal in HEK293 cells | HEK-293 NF-kB luciferase reporter, luminescence | inhibition, % at 3 µM | hit rate 0.21% among 62,000 | AID 465;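 active means inhibition above the mean of all tested compounds plus 3 SD, cut at about 40% in these data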;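 further: 0% = stimulated DMSO wells and 100% = 10 µM reference inhibitor 5653914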
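Signal: luciferase luminescence; Material: HEK-293 cells with stable firefly luciferase reporter driven by four HIV NF-kB elements; Probe or stimulus: PMA with ionomycin; Replication: tested once; Times: 1 h compound pretreatment, then 16 h stimulation at 37 °C, 5% CO2; Benchmarks: DMSO and 10 µM reference inhibitor; Evaluation: per-plate % inhibition versus controls.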
Jurkat tox 60K: cytotoxicity toward Jurkat cells; Jurkat E6.1 viability, ATP luminescence, 48 h; inhibition, % at 4 µM; hit rate 1.2% among 56,000; AID 463;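 active means inhibition above the mean inhibition of all tested compounds plus 3 SD, cut at about 28% in these data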
M1 agonist conf: confirmation of rat M1 muscarinic receptor agonists; shares compounds with M1 agonist; CHO-M1 cells, Fluo-4 calcium fluorescence, agonist mode; actives lie on both sides; fluorescence change (max-min) at 10 µM; hit rate 19% among 1,700;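 active means fluorescence change differs from the solvent-only DMSO control mean at a set confidence level in both duplicate runs; inconclusive means differs from solvent-only control mean in just one of two runs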;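 further: an EC20 dose of acetylcholine follows compound addition during the same imaging run; raw fluorescence intensity difference in instrument units with no normalization to controls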
M4 agonist ctr: counter-screen for M1 agonists: activity at rat M4 receptor; shares compounds with M1 agonist; CHO M4/Gqi5 cells, Fluo-4 calcium fluorescence, agonist mode; actives lie on both sides; fluorescence change (max-min) at 10 µM; hit rate 9% among 1,700;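 active means fluorescence change differing from the plate's solvent-only control wells at 99.7% confidence in both duplicates, whether higher or lower; inconclusive means differs from solvent controls in only one of two duplicates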
* marks the source's active call; other numbers are inactive results; u = inconclusive; x = not tested or not shown.

SMILES | M1 agonist | M1 antag | D1 mod | mHtt clearance | HEK293 NFkB inh | Jurkat tox 60K | M1 agonist conf | M4 agonist ctr
O=C(NC1CCCCC1)C(c1ccco1)N(Cc1cccnc1)C(=O)C1COc2ccccc2O1 (centres undefined) | 0.787 | -1.46 | -0.427 | x | 17.4 | -6.9 | x | x
CCCn1c(SCCc2ccccc2)nc2c1c(=O)[nH]c(=O)n2C | 4.74* | -0.0873 | 0.315 | x | 21.1 | 2.5 | u | -59.5
O=C(CC1(O)C(=O)N(C/C=C/c2ccccc2)c2ccccc21)c1ccccn1 (centres undefined) | 0.517 | 1.94* | 0.854 | x | 12.3 | 26.5 | x | x
COc1cccc(C(=O)N(CN2CCCC2=O)c2cccc(Cl)c2)c1 | 1.09 | 1.11 | x | x | 12.9 | 11.9 | x | x
C[N+](C)(C)C/C=C1/COCO1 | 48.8* | -13.4* | 1.21 | 12.9 | -1.5 | 4.2 | 437* | 178*
OC(COc1ccc(Br)cc1)CN1CCOCC1 (centres undefined) | -1.09 | 0.428 | -0.0212 | x | 12.7 | 0.1 | x | x
CCCNC(=O)Cn1cnc2sc(C(=O)N3CCN(c4ccc(F)cc4)CC3)c(C)c2c1=O | x | x | x | 8.0 | x | x | x | x
O=C(CSc1nc2ccccc2c(=O)n1Cc1ccco1)NCc1ccco1 | 0.305 | 0.906 | -0.612 | -2.6 | 26.0 | 0.0 | x | x
O=C(COC(=O)c1c2c(nc3ccccc13)CCCC2)Nc1ccc2c(c1)OCO2 | 13.3* | -1.97* | -0.114 | 53.9 | 13.8 | x | u | -15.8
O=C(O/N=C/C1=C(Cl)c2ccccc2CC1)c1ccc(F)cc1 | x | x | x | -54.8 | x | x | x | x
Cc1cc(C)c(NC(=O)C2CSCCS2)c(C)c1 (centres undefined) | -0.682 | 1.07 | -0.222 | 20.7 | 1.0 | -1.6 | x | x
COc1ccc(N2Nc3n[nH]c(N)c3N2)cc1 | x | x | x | 42.4 | x | x | x | x
N#CC1=C2SCN(c3ccccc3)CN2C(=O)CC1c1c(Cl)cccc1Cl (centres undefined) | 0.541 | -0.0731 | 0.00541 | 57.5 | 24.8 | 5.8 | x | x
COc1ccc(OC)c(NC(=O)Cn2cc(C#N)c3cc(Br)ccc32)c1 | 0.0196 | 0.0958 | -0.236 | x | 16.6 | 11.8 | x | x
O=C(CCNS(=O)(=O)c1cccc2nsnc12)NCCc1ccccc1 | 3.2e-05 | 0.0811 | -0.48 | x | 19.0 | x | x | x
CCN=C(Nc1cccc(F)c1)SC1CC(=O)N(c2ccc(OC)cc2)C1=O (centres undefined) | 4.84* | -2.21 | x | 29.4 | 10.1 | 0.5 | -13.9 | -28.1
O=C(Nc1ncnc2c1ncn2C1OC(COC(=O)c2ccccc2)C(F)C1O)c1ccccc1 (centres undefined) | 2.57* | -1.15 | 0.578 | -1.5 | 20.9 | 3.8 | -10.5 | -12.4
Cc1ccc(S(=O)(=O)Nc2nc(C)c(NC(=O)OCCCl)s2)cc1 | x | x | x | 5.4 | x | x | x | x
CCN1CCN(C(C)C(=O)Nc2c(C)n(C)n(-c3ccccc3)c2=O)CC1 (centres undefined) | x | x | x | -42.9 | x | x | x | x
CC(C)CC(C(=O)Nc1oc(-c2ccco2)c(-c2ccco2)c1C#N)N1C(=O)c2ccccc2C1=O (centres undefined) | 12.6* | -1.94* | x | x | 5.8 | -4.3 | -5.57 | -33.3
Cc1cc2c(N3CCCCC3C)ncnc2s1 (centres undefined) | 3.46* | -0.934 | -1.08 | 53.3 | -1.0 | 16.1 | -7.62 | -34.2
C=CCOC(=O)C(C#N)c1nc2ccccc2nc1N1CCC(C(=O)OCC)CC1 (centres undefined) | 5.09* | 0.194 | 1.53 | x | x | x | -2.75 | u
COc1ccc(C)cc1-n1nnnc1SCc1cc(=O)n2cc(C)ccc2n1 | 5.22* | -1.88 | x | x | 13.8 | 24.6 | -18.1 | -35
CCC1S/C(=C(\C#N)C(=O)NCc2ccco2)N(c2ccc(F)cc2)C1=O (centres undefined) | 0.0939 | 0.0565 | 1.26 | 16.6 | 14.7 | -0.9 | x | x
O=C(OCC1OC2C(Oc3nc(=O)ccn32)C1O)c1ccccc1 (centres undefined) | 2.4 | -0.492 | -0.18 | 44.9 | 4.0 | 0.8 | x | x
SMILES | M1 agonist | M1 antag | D1 mod | mHtt clearance | HEK293 NFkB inh | Jurkat tox 60K | M1 agonist conf | M4 agonist ctr
O=C(NC1CCCCCC1)c1ccc(CN2CCOCC2)cc1 | x | x | x | 4.2 | x | x | x | x
O=C(C1CCN(c2nnc(-n3cccc3)s2)CC1)N1CCN(Cc2ccc3c(c2)OCO3)CC1 | -2.61* | -1.31 | -0.0696 | x | 13.2 | 21.9 | -11.7 | -61.6
CCOC(=O)c1cnc2ccc(C(=O)OC)cc2c1NCc1ccco1 | -0.222 | -0.283 | 1.83 | x | -17.6 | 0.7 | x | x
O=C(C1CCN(c2nnc(N3CCCC3=O)s2)CC1)N1CCN(Cc2ccc3c(c2)OCO3)CC1 | -1.44 | -0.31 | -0.0652 | x | 11.0 | 6.6 | x | x
Nc1nnc(N2CCCCCC2)s1 | 0.278 | 0.498 | -0.761 | x | 9.4 | x | x | x
c1ccc(N2CCN(c3ncnc4sc5c(c34)CCC5)CC2)cc1 | 5.4e-15 | 0.31 | -0.268 | 17.5 | 13.6 | -1.0 | x | x
COCCNc1nc(C(C)(C)C)nc2c1nnn2Cc1ccccc1Cl | -0.419 | -0.163 | 0.289 | -0.7 | -2.8 | x | x | x
CCOC(=O)c1cc2sccc2n1CC(=O)N1CCCc2ccccc21 | 2.18 | -0.655 | 3.17 | 4.1 | 11.7 | -2.2 | x | x
CCCC(=O)N1CCN(c2ccc([N+](=O)[O-])c(NC(C)c3ccccc3)c2)CC1 (centres undefined) | x | x | x | 2.7 | x | x | x | x
Clc1nc2sccn2c1/C=N/n1cnc2ccccc21 | 8.39* | -0.8 | 2.72 | x | -6.7 | x | -9.23 | -46.2
CCc1cccc(Nc2cc(C)nc3ncnn23)c1 | -0.862 | 0.102 | 0.169 | x | 5.4 | -4.7 | x | x
Cc1ccc(OC(C)c2nnc(N)s2)cc1Cl (centres undefined) | 2.46* | -0.0924 | -1.31 | -29.9 | 15.4 | 8.8 | -19.5* | -58.4
Cn1c(C(=O)Nc2ccc3c(c2)OCCO3)cc2c(=O)n(C)c3ccccc3c21 | 4.58* | -0.193 | -4.53* | x | 7.9 | -4.6 | 3.65 | -11.3
CCOC(=O)N1CCN(c2cc(NCCC(=O)O)c3c4c(onc24)-c2ccccc2C3=O)CC1 | 14.3* | 0.7 | 1.68 | x | 29.4 | 5.6 | -7.36 | -20.8
Cn1c(=O)cc(SCC(=O)Nc2cccnc2)c2ccccc21 | 2.69* | -0.212 | -0.0927 | x | 2.5 | 7.8 | 1.18 | -13.5
CCOC(=O)N1CCN(c2ncnc3c2[nH]c2ccc(OC)cc23)CC1 | 2.11* | 0.0299 | 1.24 | x | x | x | u | -60.7
COc1ccc(OC)c(NC(=O)C2CCN(c3cc(-c4ccccc4)nc4ncnn34)CC2)c1 | 0.42 | 0.324 | -0.17 | x | 8.4 | x | x | x
Cc1nnc(SCCCn2c(N3CCN(c4ccccc4)CC3)nc3c2c(=O)[nH]c(=O)n3C)s1 | 11.2* | -2.07* | 0.911 | 50.9 | 16.7 | 8.8 | -18.5 | u
Cc1ccccc1OCC(O)Cn1c(NCc2ccccc2)nc2c1c(=O)[nH]c(=O)n2C (centres undefined) | x | x | x | -55.2 | x | x | x | x
Cc1nc2ccccc2c(=O)n1/N=C/c1cn(-c2ccccc2)nc1-c1cccs1 | 3.52* | -0.318 | -1.63 | x | 11.9 | -10.7 | u | -54.6
CCOC(=O)C1CCN(c2nc3ccccc3nc2C(C#N)C(=O)OC(C)C)CC1 (centres undefined) | 27.8* | -0.369 | -0.283 | x | x | x | 6.42 | -32.5
CCC1CCCCN1Cc1ccc(OC)c(C)c1C (centres undefined) | x | x | x | -13.1 | x | x | x | x
Cc1cc2ccccc2n1CCNC(=O)c1ccc(S(=O)(=O)N2CCOCC2)cc1 | 8.91* | 0.178 | 0.711 | x | 1.0 | 5.8 | -18.2 | -25.9
CCOCCn1c(SCCc2ccccc2)nc2c1c(=O)[nH]c(=O)n2C | 1.3 | -0.21 | 0.508 | x | 11.4 | -0.8 | x | x

From PubChem
